Data set [1] deals with T1, Palmitoyltransferase ZDHHC20 (Homo sapiens, UniProt Q5W0Z9).
T1 sequence (Q5W0Z9 whole entry): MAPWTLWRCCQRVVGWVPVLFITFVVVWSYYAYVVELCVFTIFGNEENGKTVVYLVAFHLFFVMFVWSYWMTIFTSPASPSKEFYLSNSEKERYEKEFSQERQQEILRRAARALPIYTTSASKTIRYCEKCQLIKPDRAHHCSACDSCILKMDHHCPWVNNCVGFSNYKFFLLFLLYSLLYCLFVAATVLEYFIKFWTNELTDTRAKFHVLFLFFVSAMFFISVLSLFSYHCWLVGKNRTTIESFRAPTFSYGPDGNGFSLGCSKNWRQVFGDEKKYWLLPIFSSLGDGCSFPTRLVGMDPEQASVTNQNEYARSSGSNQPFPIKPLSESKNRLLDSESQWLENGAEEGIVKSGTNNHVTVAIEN
Nature of the data set: Inhibition of human myc-His6-tagged zDHHC20 expressed in HEK293T cells using 5-FAM-GTQGCMGLPCVVM-COOH as substrate preincubated for 1 hr followed by substrate addition and measured at 1 min interval for 2 hrs in presence of palmitoyl-CoA by fluorescence polarization assay. The gist of the method: (§1)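 Purified zDHHC20 run in the acyl-cLIP assay, an earlier adaptation by the same group. Enzyme-mediated acylation of a peptide is read as polarized fluorescence.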
For orientation: In fluorescence polarisation assays a small probe gives low polarisation when free and higher when bound to something large.

Data set [2] addresses T2, Palmitoyltransferase ZDHHC20 (Homo sapiens) (UniProt Q5W0Z9).
T2 sequence (whole entry): T1 sequence (Q5W0Z9 whole entry)
The data set can be described thus: Inhibition of human myc-His6-tagged zDHHC20 expressed in HEK293T cells at 10 uM using 5-FAM-GTQGCMGLPCVVM-COOH as substrate preincubated for 1 hr followed by substrate addition and measured at 1 min interval for 2 hrs in presence of palmitoyl-CoA by fluorescence polarization assay. The conditions noted are these: time 3.0 hrs. The gist of the method: as §1

Data set [3] has as its target T3, Palmitoyltransferase ZDHHC2 (Homo sapiens, UniProt Q9UIJ5).
T3 sequence (Q9UIJ5 whole entry): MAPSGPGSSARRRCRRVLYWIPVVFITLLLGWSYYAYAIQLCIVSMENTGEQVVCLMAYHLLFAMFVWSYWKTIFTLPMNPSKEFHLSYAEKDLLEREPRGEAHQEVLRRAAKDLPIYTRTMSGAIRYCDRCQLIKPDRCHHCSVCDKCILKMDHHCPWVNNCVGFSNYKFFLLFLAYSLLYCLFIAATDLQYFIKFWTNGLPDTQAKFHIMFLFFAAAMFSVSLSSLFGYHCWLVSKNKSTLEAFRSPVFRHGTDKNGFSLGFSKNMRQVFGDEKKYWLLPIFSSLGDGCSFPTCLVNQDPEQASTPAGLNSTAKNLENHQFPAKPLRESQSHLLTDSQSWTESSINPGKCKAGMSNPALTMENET
Nature of the data set: Inhibition of human myc-His6-tagged zDHHC2 expressed in HEK293T cells using 5-FAM-GTQGCMGLPCVVM-COOH as substrate preincubated for 30 mins followed by substrate addition and measured at 1 min interval for 2 hrs in presence of palmitoyl-CoA by fluorescence polarization assay.

For data set [4], the target named is T2, Palmitoyltransferase ZDHHC20 (Homo sapiens). The data set can be described thus: Binding affinity to human myc-His6-tagged zDHHC20 expressed in HEK293T cells at 1 uM measured after 1 hr by TAMRA-azide-labelled in-gel fluorescence analysis. Type of data set: cell-based. The gist of the method:
(§2)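 Myc-tagged enzyme overexpressed in HEK293T cells; cells treated with probe at 1 μM for 1 h. Lysates then clicked to TAMRA-azide, proteins resolved by SDS-PAGE and read by in-gel fluorescence. Expression checked by anti-myc Western blot. n = 2.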

For data set [5], the target named is T4, Palmitoyltransferase ZDHHC2 (Homo sapiens) (UniProt Q9UIJ5).
T4 sequence (whole entry): T3 sequence (Q9UIJ5 whole entry)
Nature of the data set: Binding affinity to human myc-His6-tagged zDHHC2 expressed in HEK293T cells at 1 uM measured after 1 hr by TAMRA-azide-labelled in-gel fluorescence analysis. Type of data set: cell-based. The gist of the method: as §2

Data set [6] is described as follows: Lipophilicity, log P of compound. Type of data set: physicochemical. The conditions noted are these: octanol/water.
For data set [7], the target named is T4, Palmitoyltransferase ZDHHC2 (Homo sapiens). The data set can be described thus: Inhibition of human myc-His6-tagged zDHHC2 expressed in HEK293T cells at 10 uM using 5-FAM-GTQGCMGLPCVVM-COOH as substrate preincubated for 30 mins followed by substrate addition and measured at 1 min interval for 2 hrs in presence of palmitoyl-CoA by fluorescence polarization assay. The conditions noted are these: time 150.0 min.

Activity calls are given as the source filed them. No cut-off for these calls is given here.

As a reminder, the IC50 is the concentration that inhibits the measured activity by half. With `CCCCCCCCCCCCCCN(CC#N)C(=O)/C=C\C(=O)O`, the IC50 in data set [1] was found to be 3.45 µM.
The inhibition is the relative decrease from the control value, in per cent. Regarding `CCCCCCCCCCCCCCNC(=O)/C=C\C(=O)OC`, the inhibition result in data set [2] was “Active”.
As to `CCCCCCCCCCCCCCNC(=O)/C=C\C(=O)Oc1ccccc1`, the IC50 in data set [3] is 2.02 µM. Besides, in data set [2], the inhibition was determined as 50%.
Take `CCCCCCCCCCCCCCC(Br)C(=O)O` (centres undefined): the IC50 in data set [3] stood at 2.02 µM; in data set [1] it was 5.55 µM.
For the compound `C#CCOC(=O)/C=C/C(=O)NCCCCCCCCCCCCCC`, the result in data set [4] and in data set [5] was Active.
As to `C#CCN(CCCCCCCCCCCCCC)C(=O)C=C`, the result in data set [4] and in data set [5] was Active.
In general, logP refers to the decadic logarithm of the partition coefficient of the neutral form, usually between octanol and water. Compound `CCCCCCCCCCCCCCNC(=O)/C=C\C(=O)OCc1cn(CCCNC(=O)CCNC(=O)[C@H](O)C(C)(C)CO)nn1` displayed a logP in data set [6] of 3.33. Also, the IC50 in data set [1] is 9.73 µM.
As to `C=CC(=O)NCCCCCCCCCCCCCC`, the IC50 in data set [3] amounted to 59.9 µM; in data set [1], 21.4 µM.
Regarding `CCCCCCCCCCCCCCNC(=O)/C=C\C(=O)OCC#N`, the IC50 was found to be 2.66 µM in data set [3] and 2.87 µM in data set [1].
Take `C=CC(=O)N(CC#N)CCCCCCCCCCCCCC`: the IC50 in data set [3] is 0.59 µM; in data set [1], 1.35 µM. Also, the inhibition result in data set [7] is “Active”. The same compound showed a logP in data set [6] of 5.48.
With `CCCCCCCCCCCCCCNC(=O)/C=C\C(=O)OCc1cn(CCOCCOCCOCCO)nn1`, in data set [6], the logP is 4.55. Besides, the inhibition result in data set [2] was “Active”.
For `C=CC(=O)N(CC#N)CCOCCCCCCCCCCC`, the inhibition result in data set [7] was “Active”. This compound had a logP in data set [6] of 4.1. Further, the IC50 in data set [1] is 1.97 µM.
Consider `C#CCOC(=O)/C=C\C(=O)NCCCCCCCCCCCCCC`, for which, in data set [7], the inhibition result is “Active”. Moreover, the result in data set [4] and in data set [5] was Active. The IC50 in data set [1] worked out at 3.43 µM.

Values taken from ChEMBL document CHEMBL5126648, “Charting the Chemical Space of Acrylamide-Based Inhibitors of zDHHC20” (ACS Med Chem Lett, 2022).
